GSIS activator = GLuc luminescence reporter in INS-1E cells, primary screen for activators of glucose-dependent secretion of insulin; INS-1E GLuc reporter insulin secretion, 2-3 h; activation, % at 16.6 µM; actives 0.61% (n = 370,000);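 active = lowest replicate activation of at least 40%, so every replicate reaches that level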
miR122 inh = blocks miR-122 activity in Huh7 sensor cells; Huh7 miR-122 Renilla luciferase sensor, 48 h; neutral wells = 0, positive control = 100; activation (reporter increase), % at 12.5 µM; actives 0.3% (n = 340,000); AID 602342;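 active = mean replicate activation score at least 90 and every replicate individually at or above 90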;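 note: higher luciferase means less miR-122 activity so hits act as miR-122 inhibitors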
Cneo AK release = causes C. neoformans cell lysis; adenylate kinase release luminescence, 4 h; normalised: neutral wells 0, clomiphene wells 100; lysis activity, % at 15 µM; actives 0.2% (n = 360,000);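 active = mean lysis activity across replicates of at least 80%, whatever share of replicates individually reach that level; inactive = mean lysis activity below 80%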
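Signal: Adenylate kinase release luminescence | Assay system: Log-phase Cryptococcus neoformans yeast cells | Input: Cells at 5 × 10^6 per mL | Buffer or medium: Fresh YPD growth medium | Compound: Single dose | Schedule: Static 4 h at 37 °C with compound, 1 h detection | Controls: Clomiphene | Read-out: Luminescence rise reflecting yeast cell lysis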
Ecoli rRNA inh = inhibits bacterial ribosomal RNA function over humanized ribosomes. E. coli WT GFP vs humanized-ribosome RFP mutants, fluorescence, 24 h; stronger effect = lower value; DMSO median 0, no signal -100. actives 1.6% (n = 350,000). GFP signal change (wild-type ribosome), % (test concentration not listed);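 active = significant combined selectivity score with lowered wild-type GFP, culture density cut under 30%, mutant RFP and density less affected; inactive = any of these conditions unmet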
Env fusion inh = blocks HIV Env-driven cell-cell fusion. HeLa-JRFL Env/CEM21 cell fusion, luciferase. inhibition, % at 12.3 µM. actives 1.1% (n = 360,000). AID 651610;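 active = mean replicate inhibition score of at least 50 and every replicate individually at or above 50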
F508del corr = correctors of CFTR F508del function in bronchial epithelial cells. CFBE cells, YFP halide quenching; stimulated with forskolin plus potentiator P3; % fluorescence drop versus neutral controls. activity (quench increase), % at 7.58 µM. actives 0.36% (n = 350,000). AID 720511;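 active = mean added fluorescence quench of at least 8% versus neutral control, with both replicates also reaching 8%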;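 note: cells transiently co-express mutant CFTR-F508del with the halide-sensitive YFP; corrector assay measuring rescue of mutant channel to the surface after 24 h compound exposure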
Hits are given with their value; – = inactive; · = no result given; [ ] = remark or other dose. An excerpt weighted towards active compounds, which were near 3.1% of everything screened.

SMILES	GSIS activator	miR122 inh	Cneo AK release	Ecoli rRNA inh	Env fusion inh	F508del corr
Cc1ccc(NC(=O)CC2S/C(=N/N=C/c3c[nH]c4ccccc34)NC2=O)cc1 (centres undefined)	59.9	–	–	·	–	·
Cc1oc2ccc(O)cc2c1C(=O)c1ccc([N+](=O)[O-])cc1	–	–	–	–	·	–
O=C(CSc1nc2ccccc2c(=O)n1-c1ccccc1)NCc1ccco1	–	–	–	·	·	·
Cc1ccc(NC(=O)C(NC2CCCc3ccccc32)c2ccccc2)c([N+](=O)[O-])c1 (centres undefined)	–	–	–	·	86	·
COCC(=O)N1[C@H](CO)[C@H]2c3ccccc3N(C(=O)C3CC3)C[C@H]21	–	–	–	–	·	–
O=C(c1cc[n+]([O-])cc1)N1CCc2c([nH]c3ccccc23)C1c1ccccc1Cl (centres undefined)	–	–	–	-30	–	·
CO[C@H]1CN(C)C(=O)c2cc(NC(C)=O)ccc2OC[C@@H](C)N(CC2CC2)C[C@@H]1C	–	·	–	–	·	–
C=CCn1c(SCC(=O)NCc2ccc3c(c2)OCO3)nc2scc(-c3ccccc3)c2c1=O	·	–	–	·	119	·
COc1ccc(CN(C)C[C@@H]2Oc3ccc(NC(=O)C4CCCCC4)cc3C(=O)N([C@@H](C)CO)C[C@@H]2C)cc1	–	–	–	–	–	–
O=C1[C@H](Cc2ccccc2)NCCCC[C@H](c2ccc(Cl)cc2)N1Cc1ccc(Cl)cc1	–	–	–	–	66.1	–
O=C(Cc1ccc(S(=O)(=O)N2CCOCC2)s1)N1CCN(S(=O)(=O)c2ccc(Cl)cc2)CC1	·	–	–	·	69.6	–
O=C(NCc1ccco1)c1csc(Nc2ccccc2Cl)n1	·	–	–	·	–	·
CCc1ccc2oc(C(=O)NCCc3ccc(S(N)(=O)=O)cc3)cc(=O)c2c1	–	–	–	-33.8	–	–
COc1ccc(NC(=O)N(C)C[C@@H]2Oc3ccc(NC(=O)Cc4ccccc4)cc3CC(=O)N([C@H](C)CO)C[C@@H]2C)cc1	–	–	–	–	–	–
COCCNC(=O)CCCn1c(=O)c2ccccc2n(Cc2ccccc2C#N)c1=O	54.2	·	–	–	–	–
Cc1cccc(OCc2nc(C#N)c(N3CC(C)CC(C)C3)o2)c1 (centres undefined)	–	·	–	–	–	–
CCOC(=O)[C@]12CCCC=C1N(Cc1cccc3ccccc13)C(=O)[C@H](CC(=O)NCc1ccc(OC)c(OC)c1)C2	–	·	·	·	56	–
Cc1ccccc1-c1ccc(C2[C@@H]3CN(C(=O)Cc4ccncc4)C[C@H]2N3)cc1 (some centres undefined)	–	·	·	–	·	–
COC(=O)[C@@H]1[C@H]2C[C@H]3c4[nH]c5ccccc5c4CCN3C[C@@H]2CC[C@@H]1O	–	–	–	–	–	–
COc1ccc(CCC(=O)NC2CCC(C)CC2)cc1 (centres undefined)	77	–	–	–	–	–
CCc1ccc(N(C(=O)c2snc(C(N)=O)c2N)C(C(=O)NCCC(C)C)c2c[nH]c3ccccc23)cc1 (centres undefined)	·	–	–	·	118	·
CN(C)CC(=O)Nc1ccc2c(c1)[C@@H]1C[C@@H](CC(=O)NCCc3ccccc3)O[C@@H](CO)[C@@H]1O2	–	–	–	–	–	–
Cc1ccc(/C=N/NC(=O)c2nnn(-c3nonc3N)c2CSc2ccccc2)cc1	–	·	·	–	–	–
COc1ccccc1/C=C/C1(C(=O)NC2CCCC2)CC(=O)N1c1ccc(F)cc1 (centres undefined)	–	–	–	·	131	·
COc1ccc2c(c1)C(c1ccc(N3CCOCC3)cc1)=NNC(c1cccnc1)=N2	–	·	·	-17.1	–	·
SMILES	GSIS activator	miR122 inh	Cneo AK release	Ecoli rRNA inh	Env fusion inh	F508del corr
Cc1noc(C)c1S(=O)(=O)N(C)C[C@@H]1OCCCC[C@@H](C)Oc2ccc(NC(=O)Nc3cccc4ccccc34)cc2C(=O)N([C@@H](C)CO)C[C@H]1C	–	–	–	–	–	–
CO[C@H]1CN(C)C(=O)c2cc(NC(C)=O)ccc2OC[C@@H](C)N(Cc2nccs2)C[C@H]1C	–	–	–	–	70[16.7 µM]	–
CO[C@@H]1CN(C)C(=O)c2cc(NC(=O)NC(C)C)ccc2OC[C@H](C)N(CC2CC2)C[C@H]1C	–	·	–	–	–	–
CCOc1ccc(NC2c3ccccc3C(=O)N2Cc2ccc3c(c2)OCO3)cc1 (centres undefined)	·	–	–	–	–	–
C[C@@H]1CN([C@@H](C)CO)C(=O)c2cc(NC(=O)C3CCCCC3)ccc2O[C@@H](C)CCCCO[C@H]1CN(C)C(=O)NC1CCCCC1	–	–	–	–	–	–
O=S1(=O)CCN(c2ccccc2CC(c2c[nH]c3ccccc23)c2c[nH]c3ccccc23)CC1	–	–	·	–	85	–
Cn1cccc1/C=C1\SC(=Nc2cccc(O)c2)NC1=O	–	–	–	–	–	9.1
Cc1ccc(-n2nc(C(=O)NN)c(C)c(C#N)c2=O)cc1Cl	–	·	–	–	–	–
O=C(Nc1cccc(F)c1)N1CC(=O)N2[C@H](CO)[C@@H](c3ccc(-c4ccc(F)cc4)cc3)[C@H]2C1	–	·	·	–	·	–
O=C(CN1C(=O)c2ccccc2C1=O)N1CCN(c2nnc(-c3ccccc3)c3ccccc23)CC1	·	–	–	·	–	·
N#Cc1ccc(-c2ccc3c(c2)[C@@H]2[C@@H](CCN2C(=O)c2ccc4c(c2)OCO4)[C@@H](CO)N3)cc1	–	–	–	–	·	–
COc1ccc(S(=O)(=O)N(C)C[C@@H]2Oc3ccc(NC(=O)CCN4CCOCC4)cc3CC(=O)N([C@H](C)CO)C[C@H]2C)cc1	–	–	–	–	–	–
CCCC#Cc1ccc([C@@H]2[C@@H](CO)N3C(=O)CN(C(=O)Nc4cc(F)ccc4F)C[C@H]23)cc1	–	·	·	–	·	·
CC(NC(=O)CSc1nc2sc3c(c2c(=O)n1-c1ccccc1)CCCC3)c1ccccc1 (centres undefined)	·	–	–	·	103	·
CNC(=O)C[C@@H]1CC[C@@H]2[C@H](COC[C@@H](O)CN2C(=O)Nc2ccc3c(c2)OCO3)O1	–	–	113.2	–	·	–
CC(C)NC(=O)Nc1ccc2c(c1)CC(=O)N([C@@H](C)CO)C[C@@H](C)[C@H](CN(C)S(=O)(=O)c1ccc(Cl)cc1)O2	–	–	–	–	·	–
COc1ccc(/C(N)=N/OC(=O)Cc2ccc(OC)c(OC)c2)cc1	–	–	–	-26	·	–
C[C@@H]1CCCCO[C@@H](CN(C)Cc2ccccc2)[C@H](C)CN([C@H](C)CO)C(=O)c2cc(NC(=O)Nc3ccc4c(c3)OCO4)ccc2O1	–	–	–	–	–	–
OCCN(CC#CCn1c2ccccc2c2ccccc21)CCO	–	·	·	-29	–	–
CCOC(=O)c1ccc(NC(=O)CSc2nc3ncccc3[nH]2)cc1	–	–	–	–	–	–
COc1ccc2c(c1)C(C)=CC(C)(C)N2S(=O)(=O)c1ccc(C)cc1	–	–	·	–	–	–
Cc1ccc(S(=O)(=O)c2ncccc2[N+](=O)[O-])cc1	65	–	–	–	–	–
c1ccc(Cn2c(-c3ccccc3)c[n+]3c2SCCC3)cc1	–	–	–	-45	–	–

Screening data from PubChem.
